Laboratory results taken from ChEMBL document CHEMBL2046280, “Discovery of the novel potent and selective FLT3 inhibitor 1-{5-[7-(3- morpholinopropoxy)quinazolin-4-ylthio]-[1,3,4]thiadiazol-2-yl}-3-p-tolylurea and its anti-acute myeloid leukemia (AML) activities in vitro and in vivo” (J Med Chem, 2012).
Calls of active or inactive are those of the source. No cut-off for these calls is given here.

Columns and labels:
[1] = Cytotoxicity against human HCC827 cells after 72 hrs by MTT assay; conditions: HCC827, 72 h
[2] = target: Serine/threonine-protein kinase PLK1 (Homo sapiens, UniProt P53350); experiment: Inhibition of human PLK1
U-937 = experiment: Cytotoxicity against human U937 cells after 72 hrs by MTT assay; conditions: U-937, 72 h
MV4-11 [3] = experiment: Antitumor activity against human MV4-11 cells xenografted in NOD-SCID mouse assessed as tumor growth inhibition at 100 mg/kg, ip once daily for 21 days measured every 3 days relative to control; assay type: functional; conditions: MV4-11, ip, route intraperitoneal, read-out: GI
Outline: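 Female NOD-SCID mice, 6−7 weeks old, received 100 μL of MV4-11 cells (1 × 10⁸/mL in serum-free medium) s.c. in the hind flank. At 300−500 mm³ tumours, mice were randomized (6 per group). Drug was dissolved in 25% (v/v) PEG400 plus 5% DMSO and given ip once daily at 5 mL/kg. Calipers every 3 days; volume = a × b²/2.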

BT-474 = experiment: Cytotoxicity against human BT474 cells after 72 hrs by MTT assay; conditions: BT-474, 72 h
MV4-11 [4] = experiment: Antitumor activity against human MV4-11 cells xenografted in NOD-SCID mouse assessed as tumor mitotic index at 20 mg/kg, ip administered qd for 21 days measured after 2 to 3 days of last dose by Ki67 staining-based immunohistochemical analysis; assay type: functional, organism-based; design: dose 20 mg/kg
Outline: (§1)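 NOD-SCID mice bearing MV4-11 tumours received 20 mg/kg/d ip and were sacrificed at set times after dosing. Tumours were formalin-fixed and paraffin-embedded, and 4−8 μm sections were cut. Proliferation by Ki67 immunostaining, apoptosis by TUNEL staining, tissue by hematoxylin staining; light-microscope imaging.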

[5] = Cytotoxicity against human SK cells after 72 hrs by MTT assay
[6] = target: Hepatocyte growth factor receptor (Homo sapiens, UniProt P08581); experiment: Inhibition of human Met
Aurora kinase A = Aurora kinase A (Homo sapiens, UniProt O14965); experiment: Inhibition of human Aurora A
A-431 = experiment: Cytotoxicity against human A431 cells after 72 hrs by MTT assay; conditions: A-431, 72 h
MDA-MB-231 = experiment: Cytotoxicity against human MDA-MB-231 cells after 72 hrs by MTT assay; conditions: MDA-MB-231, 72 h
K562 = experiment: Cytotoxicity against human K562 cells after 72 hrs by MTT assay; conditions: K562, 72 h
[7] = target: Vascular endothelial growth factor receptor 1 (Homo sapiens, UniProt P17948); experiment: Inhibition of human FLT1
MV4-11 [8] = experiment: Antitumor activity against human MV4-11 cells xenografted in NOD-SCID mouse assessed as tumor regression at 20 mg/kg, ip administered qd for 21 days measured after 2 to 3 days of last dose by hematoxylin staining; assay type: functional, organism-based; design: dose 20 mg/kg; outline: as §1
SW480 = experiment: Cytotoxicity against human SW480 cells after 72 hrs by MTT assay; conditions: SW480, 72 h
Mus musculus [9] = experiment: Toxicity in NOD-SCID mouse bearing human MV4-11 cells assessed as change in body weight at 20 to 100 mg/kg, ip administered qd for 21 days; assay type: organism-based; design: dose 20-100 mg/kg, route intraperitoneal; conditions: in vivo, 504 h
Outline: (§2)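 Female NOD-SCID mice (6−7 weeks old) received s.c. hind-flank injections of MV4-11 cells (100 μL of a 1 × 10⁸/mL suspension in serum-free medium). At 300−500 mm³, the mice were randomized into 4 groups of 6. They were dosed ip once daily for 21 days with 20, 40 or 100 mg/kg/d or vehicle (25% PEG400 plus 5% DMSO, 5 mL/kg). Body weight and signs of toxicity were followed throughout.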

MCF7 = experiment: Cytotoxicity against human MCF7 cells after 72 hrs by MTT assay; conditions: MCF7, 72 h
Mus musculus [10] = experiment: Toxicity in NOD-SCID mouse bearing human MV4-11 cells assessed as signs of toxicity at 20 to 100 mg/kg, ip administered qd for 21 days; assay type: organism-based; design: dose 20-100 mg/kg, route intraperitoneal; conditions: in vivo, 504 h; outline: as §2
[11] = target: Tyrosine-protein kinase SYK (Homo sapiens, UniProt P43405); experiment: Inhibition of human Syk
Ramos = experiment: Cytotoxicity against human Ramos cells after 72 hrs by MTT assay
[12] = target: Mast/stem cell growth factor receptor Kit (Homo sapiens, UniProt P10721); experiment: Inhibition of human c-kit
SK-OV-3 = experiment: Cytotoxicity against human SKOV3 cells after 72 hrs by MTT assay; conditions: SK-OV-3, 72 h
SH-SY5Y = experiment: Cytotoxicity against human SH-SY5Y cells after 72 hrs by MTT assay
Jurkat = experiment: Cytotoxicity against human Jurkat cells after 72 hrs by MTT assay
PC-9 = experiment: Cytotoxicity against human PC9 cells after 72 hrs by MTT assay; conditions: PC-9, 72 h
NCI-H292 = experiment: Cytotoxicity against human NCI-H292 cells after 72 hrs by MTT assay; conditions: NCI-H292, 72 h
LoVo = experiment: Cytotoxicity against human LoVo cells after 72 hrs by MTT assay
NCI-H2228 = experiment: Cytotoxicity against human NCI-H2228 cells after 72 hrs by MTT assay; conditions: NCI-H2228, 72 h

Chain of Hepatocyte growth factor receptor (P08581 whole entry): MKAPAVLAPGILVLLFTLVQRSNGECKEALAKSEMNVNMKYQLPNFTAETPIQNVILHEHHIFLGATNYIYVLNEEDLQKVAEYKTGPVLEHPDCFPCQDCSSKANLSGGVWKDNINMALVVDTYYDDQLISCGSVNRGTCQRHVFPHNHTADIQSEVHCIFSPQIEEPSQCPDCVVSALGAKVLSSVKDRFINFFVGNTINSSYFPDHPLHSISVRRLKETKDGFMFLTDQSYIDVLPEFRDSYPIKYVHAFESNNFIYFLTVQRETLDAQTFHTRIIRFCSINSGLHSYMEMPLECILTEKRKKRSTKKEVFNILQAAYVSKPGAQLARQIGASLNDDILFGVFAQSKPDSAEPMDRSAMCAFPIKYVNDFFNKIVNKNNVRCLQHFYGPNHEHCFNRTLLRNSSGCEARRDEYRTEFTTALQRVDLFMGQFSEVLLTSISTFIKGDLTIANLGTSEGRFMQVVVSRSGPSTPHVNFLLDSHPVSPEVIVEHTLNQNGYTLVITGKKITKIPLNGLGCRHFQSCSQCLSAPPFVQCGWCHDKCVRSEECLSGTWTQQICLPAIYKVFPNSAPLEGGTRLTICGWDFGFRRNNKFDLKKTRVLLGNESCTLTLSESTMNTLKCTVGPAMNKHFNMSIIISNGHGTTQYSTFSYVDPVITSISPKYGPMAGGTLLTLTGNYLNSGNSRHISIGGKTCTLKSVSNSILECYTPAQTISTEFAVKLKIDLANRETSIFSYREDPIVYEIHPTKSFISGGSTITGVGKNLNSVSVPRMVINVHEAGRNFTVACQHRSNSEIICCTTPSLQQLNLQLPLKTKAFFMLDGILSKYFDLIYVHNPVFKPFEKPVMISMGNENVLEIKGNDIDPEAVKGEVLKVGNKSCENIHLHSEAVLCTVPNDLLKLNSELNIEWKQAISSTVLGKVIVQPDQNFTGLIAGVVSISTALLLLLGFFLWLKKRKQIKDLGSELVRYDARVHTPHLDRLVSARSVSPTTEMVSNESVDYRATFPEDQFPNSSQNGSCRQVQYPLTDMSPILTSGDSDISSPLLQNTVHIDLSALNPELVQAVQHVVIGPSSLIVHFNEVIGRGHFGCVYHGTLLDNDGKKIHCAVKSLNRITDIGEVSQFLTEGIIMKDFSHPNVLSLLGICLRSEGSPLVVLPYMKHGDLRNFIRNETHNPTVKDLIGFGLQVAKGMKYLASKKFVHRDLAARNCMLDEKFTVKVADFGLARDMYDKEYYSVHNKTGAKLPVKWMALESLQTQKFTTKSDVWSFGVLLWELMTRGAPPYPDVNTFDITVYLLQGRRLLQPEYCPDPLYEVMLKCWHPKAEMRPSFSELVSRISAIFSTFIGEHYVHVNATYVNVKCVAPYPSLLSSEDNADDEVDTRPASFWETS
Chain of Serine/threonine-protein kinase PLK1 (P53350 whole entry): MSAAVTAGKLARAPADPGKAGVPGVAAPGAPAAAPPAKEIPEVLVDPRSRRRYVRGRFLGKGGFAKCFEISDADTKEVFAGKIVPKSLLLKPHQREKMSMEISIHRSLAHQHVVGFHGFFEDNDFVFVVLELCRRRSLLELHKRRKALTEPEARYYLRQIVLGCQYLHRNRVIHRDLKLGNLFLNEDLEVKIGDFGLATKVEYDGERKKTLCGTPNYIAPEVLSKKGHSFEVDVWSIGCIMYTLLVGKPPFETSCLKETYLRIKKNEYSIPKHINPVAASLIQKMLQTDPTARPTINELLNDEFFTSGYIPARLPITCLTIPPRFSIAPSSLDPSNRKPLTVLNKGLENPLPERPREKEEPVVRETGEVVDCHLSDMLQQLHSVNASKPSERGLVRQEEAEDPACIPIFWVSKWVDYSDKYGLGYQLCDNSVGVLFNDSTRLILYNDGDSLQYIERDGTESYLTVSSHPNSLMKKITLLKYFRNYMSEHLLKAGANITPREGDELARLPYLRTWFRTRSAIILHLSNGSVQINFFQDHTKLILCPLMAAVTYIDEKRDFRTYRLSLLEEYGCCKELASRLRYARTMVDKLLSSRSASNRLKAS
Chain of Mast/stem cell growth factor receptor Kit (P10721 whole entry): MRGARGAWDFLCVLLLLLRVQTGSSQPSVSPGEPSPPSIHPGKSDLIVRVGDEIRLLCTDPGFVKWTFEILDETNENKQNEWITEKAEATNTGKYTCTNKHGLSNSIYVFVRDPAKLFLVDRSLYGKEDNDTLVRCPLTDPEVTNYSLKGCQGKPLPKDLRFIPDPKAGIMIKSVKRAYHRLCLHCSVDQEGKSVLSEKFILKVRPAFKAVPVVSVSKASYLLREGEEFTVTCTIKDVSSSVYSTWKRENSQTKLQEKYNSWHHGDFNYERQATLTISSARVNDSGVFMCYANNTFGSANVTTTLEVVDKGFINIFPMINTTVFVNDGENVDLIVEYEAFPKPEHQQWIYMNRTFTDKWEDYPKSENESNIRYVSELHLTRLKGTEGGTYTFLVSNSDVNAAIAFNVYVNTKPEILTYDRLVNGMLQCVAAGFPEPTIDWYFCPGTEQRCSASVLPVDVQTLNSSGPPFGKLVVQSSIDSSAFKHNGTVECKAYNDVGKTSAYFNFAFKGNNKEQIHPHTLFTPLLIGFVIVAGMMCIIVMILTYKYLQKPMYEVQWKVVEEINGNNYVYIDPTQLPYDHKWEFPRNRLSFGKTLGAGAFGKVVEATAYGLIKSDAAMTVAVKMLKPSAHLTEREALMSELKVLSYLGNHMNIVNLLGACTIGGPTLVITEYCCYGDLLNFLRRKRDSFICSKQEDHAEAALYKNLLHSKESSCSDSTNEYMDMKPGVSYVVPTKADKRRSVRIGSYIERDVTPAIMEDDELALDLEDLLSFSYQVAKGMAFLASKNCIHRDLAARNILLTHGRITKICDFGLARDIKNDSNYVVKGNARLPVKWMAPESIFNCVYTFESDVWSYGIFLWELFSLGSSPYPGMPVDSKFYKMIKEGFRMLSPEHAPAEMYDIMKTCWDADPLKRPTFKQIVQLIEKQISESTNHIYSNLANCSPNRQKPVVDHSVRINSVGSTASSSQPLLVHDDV
Chain of Aurora kinase A (O14965 whole entry): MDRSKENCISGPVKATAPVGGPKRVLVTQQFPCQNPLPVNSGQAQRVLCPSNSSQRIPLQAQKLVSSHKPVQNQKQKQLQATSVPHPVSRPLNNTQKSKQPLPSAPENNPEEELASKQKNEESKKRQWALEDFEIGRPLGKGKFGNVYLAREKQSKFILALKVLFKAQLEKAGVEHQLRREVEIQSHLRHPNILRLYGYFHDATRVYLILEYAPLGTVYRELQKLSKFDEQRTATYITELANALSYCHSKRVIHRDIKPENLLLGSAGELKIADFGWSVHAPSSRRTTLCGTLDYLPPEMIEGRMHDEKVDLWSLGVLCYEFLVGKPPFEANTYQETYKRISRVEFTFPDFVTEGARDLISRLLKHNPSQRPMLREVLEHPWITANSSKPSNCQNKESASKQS
Chain of Vascular endothelial growth factor receptor 1 (P17948 whole entry): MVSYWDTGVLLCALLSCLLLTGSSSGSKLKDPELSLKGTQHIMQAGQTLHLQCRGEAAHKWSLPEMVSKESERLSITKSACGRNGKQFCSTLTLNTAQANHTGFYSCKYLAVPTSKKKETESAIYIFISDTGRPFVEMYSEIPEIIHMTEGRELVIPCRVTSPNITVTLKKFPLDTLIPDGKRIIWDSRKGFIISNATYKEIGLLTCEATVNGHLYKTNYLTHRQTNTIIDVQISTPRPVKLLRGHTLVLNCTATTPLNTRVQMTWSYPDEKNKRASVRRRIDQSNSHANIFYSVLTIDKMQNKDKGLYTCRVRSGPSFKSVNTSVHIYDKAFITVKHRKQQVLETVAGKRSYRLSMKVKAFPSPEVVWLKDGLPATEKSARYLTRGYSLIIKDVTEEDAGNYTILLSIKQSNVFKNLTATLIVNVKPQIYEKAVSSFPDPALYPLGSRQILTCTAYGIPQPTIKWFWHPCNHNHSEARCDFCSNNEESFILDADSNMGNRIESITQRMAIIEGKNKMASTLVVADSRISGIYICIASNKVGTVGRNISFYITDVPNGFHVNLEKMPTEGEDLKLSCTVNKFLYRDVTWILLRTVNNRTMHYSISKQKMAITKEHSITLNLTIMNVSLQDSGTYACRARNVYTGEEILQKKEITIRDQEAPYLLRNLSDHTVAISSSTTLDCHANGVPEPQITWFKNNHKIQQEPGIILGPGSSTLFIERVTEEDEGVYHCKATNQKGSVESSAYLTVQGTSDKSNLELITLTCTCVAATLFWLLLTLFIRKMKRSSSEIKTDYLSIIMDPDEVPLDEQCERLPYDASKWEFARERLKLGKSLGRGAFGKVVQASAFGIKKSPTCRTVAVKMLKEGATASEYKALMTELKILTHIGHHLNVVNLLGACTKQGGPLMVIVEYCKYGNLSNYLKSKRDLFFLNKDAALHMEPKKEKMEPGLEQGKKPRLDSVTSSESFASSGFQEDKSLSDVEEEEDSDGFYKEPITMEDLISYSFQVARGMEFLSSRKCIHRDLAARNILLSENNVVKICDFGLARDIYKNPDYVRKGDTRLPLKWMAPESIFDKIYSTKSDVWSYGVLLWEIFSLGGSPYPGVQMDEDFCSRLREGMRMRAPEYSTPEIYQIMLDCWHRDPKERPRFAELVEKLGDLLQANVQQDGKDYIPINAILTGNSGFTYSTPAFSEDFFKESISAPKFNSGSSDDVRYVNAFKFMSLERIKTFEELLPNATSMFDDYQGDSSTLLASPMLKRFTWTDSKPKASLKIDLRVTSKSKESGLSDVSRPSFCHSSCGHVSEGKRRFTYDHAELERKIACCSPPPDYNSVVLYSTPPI

IC50 [2]: > 10 µM
IC50 [6]: > 10 µM
IC50 (Aurora kinase A): 1.5 µM
IC50 [7]: > 1 µM
IC50 [11]: > 10 µM
IC50 [12]: 6.8 µM
Structure (SMILES): Cc1ccc(NC(=O)Nc2nnc(Sc3ncnc4cc(OCCCN5CCOCC5)ccc34)s2)cc1
IC50 [1]: 12.5 µM
IC50 (U-937): > 10 µM
inhibition in vivo at 100 mg/kg (MV4-11 [3]): 115%
IC50 (BT-474): > 20 µM
Activity (MV4-11 [4]): Active
IC50 [5]: > 20 µM
IC50 (A-431): 8.91 µM
IC50 (MDA-MB-231): > 20 µM
IC50 (K562): 12.7 µM
Activity (MV4-11 [8]): Active
IC50 (SW480): 11.2 µM
Activity (Mus musculus [9]): Non-toxic
IC50 (MCF7): > 20 µM
Activity (Mus musculus [10]): Non-toxic
IC50 (Ramos): 6.25 µM
IC50 (SK-OV-3): > 20 µM
IC50 (SH-SY5Y): > 20 µM
IC50 (Jurkat): 3.05 µM
IC50 (PC-9): 3.72 µM
IC50 (NCI-H292): 6.94 µM
IC50 (LoVo): > 20 µM
IC50 (NCI-H2228): > 20 µM
